Reference: ChEMBL document CHEMBL4261483, “Synthesis and biological evaluation of memantine nitrates as a potential treatment for neurodegenerative diseases” (Medchemcomm, 2017)
Calls of active or inactive are those of the source. The calls are words filed in the database; no cut-off is given here.

Key:
[1] = tested on: Cerebellar granule neurone; assay: Neuroprotective activity against glutamate-induced excitotoxicity in mouse primary cerebellar granule neurons assessed as increase in cell viability up to 10 uM preincubated for 2 hrs followed by glutamate challenge measured after 24 hrs by MTT assay; format: functional
[2] = tested on: Cerebellar granule neurone; assay: Neuroprotective activity against glutamate-induced excitotoxicity in mouse primary cerebellar granule neurons assessed as increase in cell viability preincubated for 2 hrs followed by glutamate challenge measured after 24 hrs by MTT assay; format: functional
[3] = tested on: Cerebellar granule neurone; assay: Neuroprotective activity against glutamate-induced excitotoxicity in mouse primary cerebellar granule neurons assessed as increase in cell viability at 1 uM preincubated for 2 hrs followed by glutamate challenge measured after 24 hrs by MTT assay; format: functional
Aorta [4] = assay: Vasodilating activity in Sprague-Dawley rat aortic ring precontracted with phenylephrine in absence of endothelium; format: functional, tissue-based; settings: for EC50: Rattus norvegicus, Sprague-Dawley, Aorta
Aorta [5] = assay: Vasodilating activity in Sprague-Dawley rat aortic ring precontracted with phenylephrine in presence of endothelium; format: functional, tissue-based; settings: for EC50: Rattus norvegicus, Sprague-Dawley, Aorta
[6] = tested on: Cerebellar granule neurone; assay: Cytotoxicity against mouse primary cerebellar granule neurons assessed as decrease in cell viability at 100 uM after 24 hrs by MTT assay
Cortical neurone [7] = assay: Neuroprotective activity against glutamate-induced neuronal damage in rat cortical neurons assessed as increase in cell viability at 5 uM preincubated for 2 hrs followed by glutamate challenge measured after 24 hrs by […]/propidium iodide staining-based inverted fluorescence microscopic method; format: functional
How it was run: (§1)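 Rat primary cortical neurons given compound for 2 h, then 200 μM glutamate for 24 h in its presence. Viability by FDA/PI double staining, with live cells green (FDA) and dead cells red (PI), scored from fluorescence images. Memantine 5 μM used as positive control.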

Cortical neurone [8] = assay: Neuroprotective activity against glutamate-induced neuronal damage in rat cortical neurons assessed as decrease in intracellular calcium influx at 5 uM preincubated for 5 min followed by glutamate challenge measured over 280 secs by Fluo-3/AM dye-based fluorescence assay; format: functional, cell-based
How it was run: (§2)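 Cortical neurons loaded with Fluo-3/AM (5 μM) for 30 min at 37 °C, then held in HBSS for 30 min at room temperature. Dye washed out, compound applied for 5 min, and cells imaged with a 20× objective to follow calcium influx.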

Cortical neurone [9] = assay: Neuroprotective activity against glutamate-induced neuronal damage in rat cortical neurons assessed as decrease in H2O2 formation at 5 uM preincubated for 2 hrs followed by glutamate challenge measured after 12 hrs by H2DCF-DA dye-based fluorescence assay; format: functional, cell-based
How it was run: (§3)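 Cortical neurons pretreated 2 h with compound, then exposed to 200 μM glutamate for 12 h in its presence. Probes added for a further 30 min: H2DCF-DA 5 μM (H2O2), HPF 10 μM (·OH), DHE 5 μM (superoxide), DAF-FM 5 μM (NO), DHR123 10 μM (peroxynitrite). Intracellular fluorescence measured.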

Cortical neurone [10] = assay: Neuroprotective activity against glutamate-induced neuronal damage in rat cortical neurons assessed as decrease in formation of hydroxy radicals at 5 uM preincubated for 2 hrs followed by glutamate challenge measured after 12 hrs by HPF dye-based fluorescence assay; format: functional, cell-based; how it was run: as §3
Cortical neurone [11] = assay: Neuroprotective activity against glutamate-induced neuronal damage in rat cortical neurons assessed as decrease in formation of superoxide anions at 5 uM preincubated for 2 hrs followed by glutamate challenge measured after 12 hrs by DHE dye-based fluorescence assay; format: functional, cell-based; how it was run: as §3
Cortical neurone [12] = assay: Neuroprotective activity against glutamate-induced neuronal damage in rat cortical neurons assessed as decrease in formation of nitric oxide at 5 uM preincubated for 2 hrs followed by glutamate challenge measured after 12 hrs by DAF-FM dye-based fluorescence assay; format: functional, cell-based; how it was run: as §3
Cortical neurone [13] = assay: Neuroprotective activity against glutamate-induced neuronal damage in rat cortical neurons assessed as decrease in formation of peroxynitrite at 5 uM preincubated for 2 hrs followed by glutamate challenge measured after 12 hrs by DHR123 dye-based fluorescence assay; format: functional, cell-based; how it was run: as §3
Cortical neurone [14] = assay: Neuroprotective activity in rat cortical neurons assessed as inhibition of glutamate-induced decrease in mitochondrial membrane potential at 5 uM preincubated for 2 hrs followed by glutamate challenge measured after 12 hrs by JC1 staining-based fluorescence assay; format: functional, cell-based
How it was run: (§4)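 Cortical neurons given compound for 2 h, then 200 μM glutamate for 12 h without compound removal. Fluorescence read at 488 nm excitation with dual emission at 529/590 nm.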

Cortical neurone [15] = assay: Neuroprotective activity against glutamate-induced neuronal damage in rat cortical neurons assessed as increase in cell viability preincubated for 2 hrs followed by glutamate challenge measured after 24 hrs by MTT assay; format: functional, cell-based
How it was run: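 Rat primary cortical neurons treated with compound for 2 h, then exposed to 200 μM glutamate for another 24 h without compound removal. Viability by MTT assay. Memantine 5 μM served as positive control.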

Cortical neurone [16] = assay: Neuroprotective activity against glutamate-induced neuronal damage in rat cortical neurons assessed as increase in cell viability preincubated for 2 hrs followed by glutamate challenge measured after 24 hrs by […]/propidium iodide staining-based inverted fluorescence microscopic method; format: functional; how it was run: as §1
Cortical neurone [17] = assay: Neuroprotective activity against glutamate-induced neuronal damage in rat cortical neurons assessed as decrease in intracellular calcium influx at 15 uM preincubated for 5 min followed by glutamate challenge measured over 280 secs by Fluo-3/AM dye-based fluorescence assay; format: functional, cell-based; how it was run: as §2
Cortical neurone [18] = assay: Neuroprotective activity against glutamate-induced neuronal damage in rat cortical neurons assessed as decrease in H2O2 formation preincubated for 2 hrs followed by glutamate challenge measured after 12 hrs by H2DCF-DA dye-based fluorescence assay; format: functional, cell-based; how it was run: as §3
Cortical neurone [19] = assay: Neuroprotective activity against glutamate-induced neuronal damage in rat cortical neurons assessed as decrease in formation of hydroxy radicals preincubated for 2 hrs followed by glutamate challenge measured after 12 hrs by HPF dye-based fluorescence assay; format: functional, cell-based; how it was run: as §3
Cortical neurone [20] = assay: Neuroprotective activity against glutamate-induced neuronal damage in rat cortical neurons assessed as decrease in formation of superoxide anions preincubated for 2 hrs followed by glutamate challenge measured after 12 hrs by DHE dye-based fluorescence assay; format: functional, cell-based; how it was run: as §3
Cortical neurone [21] = assay: Neuroprotective activity against glutamate-induced neuronal damage in rat cortical neurons assessed as decrease in formation of nitric oxide preincubated for 2 hrs followed by glutamate challenge measured after 12 hrs by DAF-FM dye-based fluorescence assay; format: functional, cell-based; how it was run: as §3
Cortical neurone [22] = assay: Neuroprotective activity against glutamate-induced neuronal damage in rat cortical neurons assessed as decrease in formation of peroxynitrite preincubated for 2 hrs followed by glutamate challenge measured after 12 hrs by DHR123 dye-based fluorescence assay; format: functional, cell-based; how it was run: as §3
Cortical neurone [23] = assay: Neuroprotective activity in rat cortical neurons assessed as inhibition of glutamate-induced decrease in mitochondrial membrane potential at 5 to 45 uM preincubated for 2 hrs followed by glutamate challenge measured after 12 hrs by JC1 staining-based fluorescence assay; format: functional, cell-based; how it was run: as §4

Structure (SMILES)	Activity [1]	EC50 [2]	Activity [3]	Emax (Aorta [4])	EC50 (Aorta [4])	Emax (Aorta [5])	Activity [6]	EC50 (Aorta [5])	also measured
CC12CC3CC(N)(C1)CC(O[N+](=O)[O-])(C3)C2 (stereo unspecified)	Active	24.6 µM	–	–	–	–	–	–	–
CCCC12CC3CC(N)(C1)CC(O[N+](=O)[O-])(C3)C2 (stereo unspecified)	–	17.1 µM	Active	61.7%	94.8 µM	52%	–	–	–
CCC12CC3CC(N)(C1)CC(CC(C)O[N+](=O)[O-])(C3)C2 (stereo unspecified)	Active	58.4 µM	–	–	–	–	Toxic	–	–
NC12CC3CC(CO[N+](=O)[O-])(C1)CC(CO[N+](=O)[O-])(C3)C2	–	18.9 µM	Active	90.5%	62.8 µM	96.8%	–	55 µM	–
CC(CO[N+](=O)[O-])CC12CC3CC(N)(C1)CC(CC(C)CO[N+](=O)[O-])(C3)C2 (stereo unspecified)	–	53.2 µM	Active	95.8%	36.5 µM	100%	Toxic	32 µM	–
CCC12CC3CC(N)(C1)CC(CC(C)CO[N+](=O)[O-])(C3)C2 (stereo unspecified)	Active	55.2 µM	–	–	–	–	Toxic	–	–
NC12CC3CC(CCO[N+](=O)[O-])(C1)CC(CCO[N+](=O)[O-])(C3)C2	Active	25.9 µM	–	99.4%	57.1 µM	102%	Toxic	36 µM	–
CCC12CC3CC(N)(C1)CC(CCCO[N+](=O)[O-])(C3)C2 (stereo unspecified)	–	35.2 µM	Active	89.8%	26.9 µM	95%	Toxic	24.4 µM	–
CC(CC12CC3CC(N)(C1)CC(CC(C)O[N+](=O)[O-])(C3)C2)O[N+](=O)[O-] (stereo unspecified)	Active	43 µM	–	–	–	–	Toxic	–	–
CCCC12CC3CC(N)(C1)CC(CO[N+](=O)[O-])(C3)C2 (stereo unspecified)	Active	38.1 µM	–	–	–	–	Toxic	–	–
CC12CC3CC(C)(C1)CC(N)(C3)C2 [MEMANTINE]	–	2.48 µM	Active	–	–	–	–	–	Activity (Cortical neurone [7]): Active; Activity (Cortical neurone [8]): Active; Activity (Cortical neurone [9]): Active; Activity (Cortical neurone [10]): Active; Activity (Cortical neurone [11]): Active; Activity (Cortical neurone [12]): Active; Activity (Cortical neurone [13]): Active; inhibition (Cortical neurone [14]): Active
NC12CC3CC(CCCO[N+](=O)[O-])(C1)CC(CCCO[N+](=O)[O-])(C3)C2	–	39.8 µM	Active	95.4%	34.4 µM	97.7%	Toxic	24.6 µM	–
CCCC12CC3CC(N)(C1)CC(CCCO[N+](=O)[O-])(C3)C2 (stereo unspecified)	Active	57.6 µM	–	–	–	–	Toxic	–	–
CCC12CC3CC(N)(C1)CC(O[N+](=O)[O-])(C3)C2 (stereo unspecified)	–	15.4 µM	Active	42%	146 µM	39.5%	–	–	–
CC12CC3CC(N)(C1)CC(CO[N+](=O)[O-])(C3)C2 (stereo unspecified)	Active	25.2 µM	–	–	–	–	–	–	–
CC12CC3CC(N)(C1)CC(CCCO[N+](=O)[O-])(C3)C2 (stereo unspecified)	Active	39.8 µM	–	–	–	–	Toxic	–	–
CCC12CC3CC(N)(C1)CC(CO[N+](=O)[O-])(C3)C2 (stereo unspecified)	–	10.7 µM	Active	98.2%	50.6 µM	101%	–	46.4 µM	Activity (Cortical neurone [15]): Dose-dependent effect; Activity (Cortical neurone [16]): Dose-dependent effect; Activity (Cortical neurone [17]): Active; Activity (Cortical neurone [18]): Dose-dependent effect; Activity (Cortical neurone [19]): Dose-dependent effect; Activity (Cortical neurone [20]): Dose-dependent effect; Activity (Cortical neurone [21]): Dose-dependent effect; Activity (Cortical neurone [22]): Dose-dependent effect; inhibition (Cortical neurone [23]): Active
